Experimental data taken from ChEMBL document CHEMBL1125085, “Synthesis and anticonvulsant activity of some new 2-substituted 3-aryl-4(3H)-quinazolinones” (J Med Chem, 1990).
Several values for one entry are separate records, joined by “and”; a condition that tells them apart may be missing. Equal values may be shown once.

Columns and labels:
[1] = (§1) Median toxic dose was measured at time of peak neurologic deficit
How it was run: (§2)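 Mice dosed ip in 30% PEG 400. Minimal neurotoxicity was scored by rotorod at the time of peak neurologic deficit. Groups of 8–16 mice were used, with at least three points in the 10–90% range, and TD50 with 95% confidence interval was derived by probit analysis.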

Mus musculus [2] = assay: (§3) Subcutaneous metrazole (scMet) test was conducted and median effective dose was determined at the time of peak anticonvulsant and sedative effect; format: organism-based; conditions: in vivo
How it was run: (§4)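 Pentylenetetrazol (85 mg/kg in mice, 70 mg/kg in rats) was given subcutaneously in the posterior midline as a 0.5% solution. Compounds were in 30% PEG 400, dosed ip in male Carworth Farms no. 1 mice, or orally in mice and Sprague-Dawley rats. ED50 was read at time of peak effect, using groups of 8–16 animals and ≥3 doses giving 10–90% protection. Probit analysis gave 95% confidence intervals.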

Mus musculus [3] = assay: (§5) Subcutaneous metrazole (scMet) test was conducted after Injecting intraperitoneally at the time of peak anticonvulsant in phase II test; format: ADME, organism-based; conditions: ip
How it was run: (§6)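 Phase II testing in male Carworth Farms no. 1 mice, ip dosing in 30% PEG 400 (0.01 mL/g). Groups of 8–16 mice received a range of doses, giving at least three points in 10–90% protection. ED50 with 95% confidence interval was fitted by probit analysis at the time of peak effect. scMet used pentylenetetrazol 85 mg/kg sc.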

Mus musculus [4] = assay: (§7) MES test was performed after Injecting intraperitoneally at the time of peak anticonvulsant effect in phase II test; format: ADME, organism-based; conditions: ip; how it was run: as §6
Mus musculus [5] = species on record: Mus musculus; assay: Anticonvulsant activity was determined by injecting perorally in mice.(scMet) test was conducted; format: functional
How it was run: (§8)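 Oral dosing in mice, test solutions in 30% polyethylene glycol 400, 0.01 mL/g body weight. Groups of 8–16 mice received a range of doses until at least three points fell within 10–90% seizure protection.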

Mus musculus [6] = species on record: Mus musculus; assay: Anticonvulsant activity was determined by injecting perorally in mice. MES test was performed; format: functional; how it was run: as §8
Mus musculus [7] = assay: Dose Injected intraperitoneally that causes loss of righting reflex in mice was reported as hypnotic dose (HD).; format: functional
How it was run: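 Mice dosed ip after a toxicity profile at TD50, 2× and 4× TD50, observed from 10 min to 24 h. HD50 is the dose causing loss of righting reflex in 50% of mice, with groups of eight mice scored at several times up to 24 h.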

[8] = Dose Injected intraperitoneally that causes death 50% of the mice within 24 hr was reported as lethal dose 50 (LD50).; format: organism-based; conditions: mouse, in vivo, ip
Mus musculus [9] = species on record: Mus musculus; assay: Anticonvulsant activity was determined by injecting perorally in mice. Time taken to reach peak toxicity was reported.; format: functional
How it was run: (§9)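 Time of peak effect, in hours, was found separately for anticonvulsant activity and for neurotoxicity. ED50 and TD50 were then determined at those times.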

Mus musculus [10] = species on record: Mus musculus; assay: Anticonvulsant activity was determined by injecting perorally in mice. Time taken to reach peak activity was reported.; format: functional; how it was run: as §9
[11] = Median toxic dose was measured at time of peak neurologic deficit.; format: organism-based; conditions: mouse, in vivo; how it was run: as §2
Rattus norvegicus [12] = species on record: Rattus norvegicus; assay: Anticonvulsant activity was determined by injecting perorally in rats. (scMet) test was conducted; format: functional
Rattus norvegicus [13] = species on record: Rattus norvegicus; assay: Anticonvulsant activity was determined by injecting perorally in rats. MES test was performed; format: functional
Rattus norvegicus [14] = species on record: Rattus norvegicus; assay: Anticonvulsant activity was determined by injecting perorally in rats. Time taken to reach peak toxicity was reported.; format: organism-based; conditions: in vivo, po; how it was run: as §9
Rattus norvegicus [15] = species on record: Rattus norvegicus; assay: Anticonvulsant activity was determined by injecting perorally in rats. Time taken to reach peak activity was reported.; format: functional; how it was run: as §9
[16] = Neurotoxicity was determined by injecting perorally in rats; format: toxicity, organism-based; conditions: rat, in vivo, po
How it was run: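 Rats dosed orally in 30% PEG 400. Neurotoxicity was assessed by positional sense and gait-and-stance tests at the time of peak deficit. TD50 with 95% confidence interval was derived by probit analysis from at least three dose points in the 10–90% range.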

[17] = Protective index is the ratio of TD50 and ED50 values obtained in the maximal electroshock seizure (MES) test.; format: functional
How it was run: (§10)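 Protective index = TD50/ED50. Both values are medians from groups of 8–16 animals per dose, with at least three points in the 10–90% effect range, fitted by probit analysis. Each was taken at its own time of peak effect: seizure protection for ED50, neurologic deficit for TD50.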

[18] = Time taken to reach peak activity was reported.; format: functional
[19] = Time taken to reach peak toxicity was reported.
Mus musculus [20] = assay: Rotarod test was used to evaluate neurotoxicity in mice. Toxicity values are reported after 4.0 hr toxicity at 300 mg/kg; toxic; format: organism-based; set-up: dose 300 mg/kg; conditions: in vivo
Mus musculus [21] = assay: Rotarod test was used to evaluate neurotoxicity in mice. Toxicity values are reported after 0.5 hr at 300 mg/kg; Toxic; format: organism-based; set-up: dose 300 mg/kg; conditions: in vivo
Mus musculus [22] = assay: as §5; format: functional; how it was run: as §6
Mus musculus [23] = assay: as §7; format: functional; conditions: ip; how it was run: as §6
Mus musculus [24] = species on record: Mus musculus; assay: Time taken to reach peak activity was reported; format: functional; how it was run: as §9
[25] = as §1; format: organism-based; conditions: mouse, in vivo; how it was run: as §2
[26] = Protective index is the ratio of TD50 and ED50 values obtained in the subcutaneous metrazole (scMet) test.; format: functional; how it was run: as §10
Mus musculus [27] = assay: Subcutaneous metrazole (scMet) test was conducted and median effective dose was determined at the time of peak anticonvulsant and sedative effect.; format: functional; conditions: sc; how it was run: as §4
Mus musculus [28] = species on record: Mus musculus; assay: Anticonvulsant activity was determined by injecting perorally in mice. Maximal electroshock seizure test was performed; format: functional; how it was run: as §8
[29] = Dose Injected intraperitoneally that causes death 50% of the mice within 24 hr was reported as lethal dose 50. No deaths among eight test animals at 4000 mg/kg after 24 hr in phase III test; format: organism-based; set-up: dose 4000 mg/kg, route intraperitoneal; conditions: mouse, in vivo, ip
Mus musculus [30] = species on record: Mus musculus; assay: Anticonvulsant activity was determined by injecting perorally in mice. Time taken to reach peak activity was reported; format: functional; how it was run: as §9
Mus musculus [31] = species on record: Mus musculus; assay: Anticonvulsant activity was determined by injecting perorally in mice. Time taken to reach peak toxicity was reported; format: organism-based; conditions: in vivo, po; how it was run: as §9
[32] = Median toxic dose was measured at time of peak neurologic deficit in phase II test; format: organism-based; conditions: mouse, in vivo; how it was run: as §2
[33] = Neurotoxicity was determined by injecting perorally in mice. Median toxic dose was measured; format: toxicity, organism-based; conditions: mouse, in vivo, po
How it was run: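 Mice dosed orally in 30% PEG 400. Neurotoxicity was scored by rotorod at the time of peak neurologic deficit. Groups of 8–16 mice were used, with at least three points in the 10–90% range, and TD50 with 95% confidence interval was derived by probit analysis.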

Rattus norvegicus [34] = species on record: Rattus norvegicus; assay: Anticonvulsant activity was determined by injecting perorally in rats. Time taken to reach peak toxicity was reported; format: organism-based; conditions: in vivo, po; how it was run: as §9
Rattus norvegicus [35] = species on record: Rattus norvegicus; assay: Anticonvulsant activity was determined by injecting perorally in rats. Time taken to reach peak activity was reported; format: functional; how it was run: as §9
[36] = Protective index is the ratio of TD50 and ED50 values obtained in the maximal electroshock seizure (MES) test in phase II test; format: functional; how it was run: as §10
[37] = Protective index is the ratio of TD50 and ED50 values obtained in the subcutaneous metrazole (scMet) test in phase II test; format: functional; how it was run: as §10
[38] = Time taken to reach peak activity was reported in phase II test; format: functional
How it was run: (§11)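 Male Carworth Farms no. 1 mice dosed ip in 30% polyethylene glycol 400 (0.01 mL/g). Seizure protection was tested by MES and by sc pentylenetetrazol (85 mg/kg, 0.5% solution, posterior midline); neurotoxicity was tested on the rotorod. Time of peak effect is given in hours. ED50 and TD50 were determined at that time in groups of 8–16 mice.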

[39] = Time taken to reach peak toxicity was reported in phase II test; how it was run: as §11
[40] = Anticonvulsant activity was determined by injecting perorally in mice. Protective index is the ratio of TD50 and ED50 values obtained in the maximal electroshock seizure (MES) test.; format: functional; how it was run: as §10
[41] = Anticonvulsant activity was determined by injecting perorally in mice. Protective index is the ratio of TD50 and ED50 values obtained in the subcutaneous metrazole (scMet) test; format: functional; how it was run: as §10
[42] = Anticonvulsant activity was determined by injecting perorally in rats. Protective index is the ratio of TD50 and ED50 values obtained in the maximal electroshock seizure (MES) test.; format: functional; how it was run: as §10
[43] = Anticonvulsant activity was determined by injecting perorally in rats. Protective index is the ratio of TD50 and ED50 values obtained in the subcutaneous metrazole (scMet) test; format: functional; how it was run: as §10
Mus musculus [44] = assay: as §3; format: functional; conditions: sc; how it was run: as §4

Cc1ccccc1-n1c(C)nc2ccccc2c1=O [METHAQUALONE]
TD50 [1]: 55 mg/kg
ED50 (Mus musculus [2]): 33.5 mg/kg

O=C(Cc1nc2ccccc2c(=O)n1-c1ccccc1Cl)c1ccncc1
ED50 (Mus musculus [3]): 14.5 mg/kg
ED50 (Mus musculus [4]): 196 mg/kg
ED50 (Mus musculus [5]): 2.53 mg/kg
ED50 (Mus musculus [6]): 14.1 mg/kg
HD50 (Mus musculus [7]): 1181 mg/kg
LD50 at 24 h [8]: > 3000 mg/kg
TPE (Mus musculus [9]): 0.5
TPE (Mus musculus [10]): 1
TD50 [11]: 262 mg/kg
ED50 (Rattus norvegicus [12]): 3.09 mg/kg
ED50 (Rattus norvegicus [13]): 1.44 mg/kg
TPE (Rattus norvegicus [14]): 4 h
TPE (Rattus norvegicus [15]): 4 h
TD50 [16]: 2.91 mg/kg
PI [17]: 1.3 (2×) and 2
TPE [18]: 2.5 h
TPE [19]: 2.5 h

O=C(Cc1nc2ccccc2c(=O)n1-c1ccccc1Br)c1ccncc1
Activity (Mus musculus [20]): Toxic
Activity (Mus musculus [21]): Toxic
ED50 (Mus musculus [22]): 19 mg/kg
ED50 (Mus musculus [23]): 136 mg/kg
TPE (Mus musculus [24]): 1 h
TD50 [25]: > 2000 mg/kg
PI [17]: > 14.7
PI [26]: >105

CCC1(c2ccccc2)C(=O)NCNC1=O [PRIMIDONE]
ED50 (Mus musculus [27]): 58.6 mg/kg

Cc1ccccc1-n1c(CC(=O)c2ccncc2)nc2ccccc2c1=O
ED50 (Mus musculus [22]): 100 mg/kg
ED50 (Mus musculus [23]): 148 mg/kg
ED50 (Mus musculus [5]): 15 mg/kg
ED50 (Mus musculus [28]): 27.1 mg/kg
LD50 at 24 h [29]: > 4000 mg/kg
TPE (Mus musculus [30]): 2 h
TPE (Mus musculus [31]): 0.5 h
TD50 [32]: 561 mg/kg
TD50 [33]: 67.6 mg/kg
ED50 (Rattus norvegicus [12]): 2.57 mg/kg
ED50 (Rattus norvegicus [13]): 1.73 mg/kg
TPE (Rattus norvegicus [34]): 4 h
TD50 [16]: 2.89 mg/kg
TPE (Rattus norvegicus [35]): 4 h
PI [36]: 3.8
PI [37]: 5.6
TPE [38]: 2 h
TPE [39]: 2 h
PI [40]: 2.5
PI [41]: 4.5
PI [42]: 1.7
PI [43]: 1.1

CCC1(c2ccccc2)NC(=O)N(C)C1=O (stereo unspecified) [MEPHENYTOIN]
ED50 (Mus musculus [44]): 30.5 mg/kg
